Holding throughout (format): functional
Assay [1] deals with Staphylococcus aureus. Description: Antibacterial activity against penicillin G-resistant Staphylococcus aureus ATCC 14154 by agar inclusion method. In outline:
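MIC by agar inclusion in brain heart infusion medium, pH 7.4, using twofold dilutions. Strain ATCC 14154 is penicillin G resistant. Values reported in […].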

In assay [2] the test system is Streptococcus pyogenes. Description: Antibacterial activity against Streptococcus pyogenes ATCC 8668 by agar inclusion method. In outline: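 MIC by agar inclusion, twofold dilutions in brain heart infusion medium at pH 7.4, reported in […].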
The subject of assay [3] is Staphylococcus aureus. Description: Antibacterial activity against Staphylococcus aureus Smith infected in sc dosed mouse assessed as survival of host administered 1 hr and 5 hrs post challenge measured 72 hrs post challenge. The essentials:
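Mice infected ip with about 2×10^3 S. aureus Smith organisms per mouse, culture diluted in 4% hog gastric mucin for uniformly lethal infection. Twofold dilutions given sc in equally divided portions at 1 and 5 h postinfection, four groups of ten mice. Survivors observed for 72 h. PD50 (total mg/kg protecting 50%) calculated by probit analysis.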

Turning to `Cn1nnnc1SC/C=C/C1=C(C(=O)[O-])N2C(=O)[C@@H](NC(=O)Cc3cccs3)[C@H]2SC1.[Na+]`, the MIC (in general, the least concentration at which growth counts as inhibited) in assay [1] came out at 200 µM; in assay [2], 1.6 µM. Moreover, the PD50 in assay [3] turned out to be 0.3 µmol/kg.

In the case of `CC(=O)OC/C=C/C1=C(C(=O)[O-])N2C(=O)[C@@H](NC(=O)Cc3cccs3)[C@H]2SC1.[Na+]`, the MIC was 560 µM in assay [1] and under 2 µM in assay [2]. Further, the PD50 in assay [3] came out at 1.85 µmol/kg.

For `CC(=O)OCC1=C(C(=O)[O-])N2C(=O)[C@@H](NC(=O)Cc3cccs3)[C@H]2SC1.[Na+]` [CEPHALOTHIN SODIUM], the MIC in assay [1] amounted to 480 µM; in assay [2], 74 µM. The PD50 in assay [3] was 3.54 µmol/kg.

On to `Cn1nnnc1SCC1=C(C(=O)[O-])N2C(=O)[C@@H](NC(=O)Cc3cccs3)[C@H]2SC1.[Na+]`, for which the MIC was 100 µM in assay [1] and 13 µM in assay [2]. Further, the PD50 in assay [3] is 1.69 µmol/kg.

The record behind these values is ChEMBL document CHEMBL3244118, “3-(3-Substituted prop-1-enyl)cephalosporins” (1977).
